For five compounds, MIC results are on record in ChEMBL document CHEMBL1275555, “Genetic heterogeneity in pbp genes among clinically isolated group B Streptococci with reduced penicillin susceptibility” (2008).

Assay [1] concerns Streptococcus sp. 'group B'. Kind of assay: Antimicrobial activity against Group B Streptococcus serotype Ia N1 harboring E63K mutation in PBP 2A and L41S mutation in PBP 1B by broth microdilution method. It counts as functional. The procedure, abridged: (§1)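 Broth microdilution MICs following CLSI guidelines, using a commercial panel system; GBS clinical isolates and reference strains grown in Todd-Hewitt broth at 37°C. Each strain tested five times to confirm reproducibility, with S. pneumoniae ATCC 49619 as quality-control strain. No β-lactamase activity by acidimetric method in any strain.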
(In general: Dilution methods test growth across graded concentrations, often in twofold steps.)

The subject of assay [2] is Streptococcus sp. 'group B'. The assay can be described thus: Antimicrobial activity against Group B streptococcus serotype III N3 by broth microdilution method. It counts as functional. The procedure, abridged:
(§2)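 Broth microdilution MICs read on a commercial dried panel system (type 3J), following CLSI guidelines. Isolates were grown in Todd-Hewitt broth at 37°C. Each strain was tested five times for reproducibility, with S. pneumoniae ATCC 49619 as the quality-control strain. β-lactamase activity was checked by the acidimetric method.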

Assay [3] relates to Streptococcus sp. 'group B'. Kind of assay: Antimicrobial activity against Group B streptococcus serotype VI R4 harboring Q557E mutation in PBP 2X and T567I, Y262N mutations in PBP 2B by broth microdilution method. It counts as functional. The procedure, abridged: as §1
For assay [4], the system named is Streptococcus sp. 'group B'. The assay can be described thus: Antimicrobial activity against Group B streptococcus serotype V C1 harboring E63K mutation in PBP 2A and L41S mutation in PBP 1B by broth microdilution method. It counts as functional. The gist of the method: as §1
For assay [5], the system named is Streptococcus sp. 'group B'. Kind of assay: Antimicrobial activity against Group B streptococcus serotype Ib C2 harboring E63K mutation in PBP 2A and L41S mutation in PBP 1B by broth microdilution method. It counts as functional. The gist of the method:
as §1

The test system of assay [6] is Streptococcus sp. 'group B'. The assay can be described thus: Antimicrobial activity against Group B streptococcus serotype Ia R7 harboring T77I, F395V and S353F in PBP 2X; V80A and G613R in PBP 2B; and L45P, N163K, N723S and Y470F in PBP 1A by broth microdilution method. It counts as functional. The procedure, abridged: as §1
Assay [7] concerns Streptococcus sp. 'group B'. Kind of assay: Antimicrobial activity against Group B streptococcus serotype VI R5 harboring F395L, V405A, R433H, H438Y, and G648A mutations in PBP 2X and T567I mutation in PBP 2B by broth microdilution method. It counts as functional. The gist of the method:
as §1

In assay [8] the test system is Streptococcus sp. 'group B'. Kind of assay: Antimicrobial activity against Group B streptococcus serotype VI N4 harboring E63K mutation in PBP 2A and L41S mutation in PBP 1B by broth microdilution method. It counts as functional. The procedure, abridged: as §1
The subject of assay [9] is Streptococcus sp. 'group B'. Kind of assay: Antimicrobial activity against Group B Streptococcus serotype V harboring E63K mutation in PBP 2A and L41S mutation in PBP 1B by broth microdilution method.
For assay [10], the system named is Streptococcus sp. 'group B'. The assay can be described thus: Antimicrobial activity against Group B streptococcus serotype Ib R3 harboring Q557E, A400V mutations in PBP 2X and T567I, G539E mutations in PBP 2B by broth microdilution method. It counts as functional. The gist of the method: as §1
Assay [11] deals with Streptococcus sp. 'group B'. The assay can be described thus: Antimicrobial activity against Group B streptococcus serotype VI R2 harboring F395L, V405A, R433H, H438Y, and G648A mutations in PBP 2X and T567I mutation in PBP 2B by broth microdilution method. It counts as functional. The procedure, abridged:
as §1

In assay [12] the test system is Streptococcus sp. 'group B'. The assay can be described thus: Antimicrobial activity against Group B Streptococcus serotype III NEM 316 by broth microdilution method. It counts as functional. The procedure, abridged: as §2
Assay [13] deals with Streptococcus sp. 'group B'. The assay can be described thus: Antimicrobial activity against Group B streptococcus serotype VI R6 harboring F395L, V405A, R433H, H438Y, A374V and G648A mutations in PBP 2X and T567I mutation in PBP 2B by broth microdilution method. It counts as functional. The gist of the method:
as §1

In assay [14] the test system is Streptococcus sp. 'group B'. The assay can be described thus: Antimicrobial activity against Group B streptococcus R8 harboring T77I, S353F and A514V in PBP 2X; V80A and G613R in PBP 2B; and L45P, N163K, N723S and G527V in PBP 1A by broth microdilution method. It counts as functional. The gist of the method: as §1
Assay [15] deals with Streptococcus sp. 'group B'. Kind of assay: Antimicrobial activity against Group B streptococcus serotype VI R1 harboring F395L, V405A, R433H, H438Y, and G648A mutations in PBP 2X and T567I mutation in PBP 2B by broth microdilution method. It counts as functional. The gist of the method: as §1
For assay [16], the system named is Streptococcus sp. 'group B'. Kind of assay: Antimicrobial activity against Group B streptococcus serotype Ib N2 harboring E63K mutation in PBP 2A and L41S mutation in PBP 1B by broth microdilution method. It counts as functional. The gist of the method: as §1

In brackets after ≈: the same amount, converted by molar mass. Bounds are passed on as bounds.

As usually defined, the MIC is the lowest concentration that inhibits growth of the organism. Read a low MIC as a more susceptible organism. With `CC1(C)S[C@@H]2[C@H](NC(=O)[C@H](N)c3ccccc3)C(=O)N2[C@H]1C(=O)O` [AMPICILLIN], the MIC in assay [1] came to 0.12 µg/mL (≈ 0.343 µM); in assay [2] it was 0.12 µg/mL (≈ 0.343 µM); in assay [3] it was 0.25 µg/mL (≈ 0.715 µM); in assay [4], 0.12 µg/mL (≈ 0.343 µM); in assay [5], 0.25 µg/mL (≈ 0.715 µM); in assay [6], 0.5 µg/mL (≈ 1.43 µM). Besides, the minimum inhibitory concentration (MIC) in assay [7] came to 0.5 µg/mL (≈ 1.43 µM); in assay [8], 0.12 µg/mL (≈ 0.343 µM); in assay [9], 0.12 µg/mL (≈ 0.343 µM); in assay [10], 0.25 µg/mL (≈ 0.715 µM); in assay [11], 0.5 µg/mL (≈ 1.43 µM); in assay [12], 0.12 µg/mL (≈ 0.343 µM). Also, the MIC in assay [13] worked out at 0.5 µg/mL (≈ 1.43 µM); in assay [14], 0.5 µg/mL (≈ 1.43 µM); in [15] it was 0.5 µg/mL (≈ 1.43 µM); in assay [16], 0.25 µg/mL (≈ 0.715 µM).

Turning to `CO/N=C(\C(=O)N[C@@H]1C(=O)N2C(C(=O)OCOC(=O)C(C)(C)C)=C(/C=C\c3scnc3C)CS[C@H]12)c1csc(N)n1` [CEFDITOREN PIVOXIL], the MIC was at most 0.06 µg/mL in [1]; at most 0.06 µg/mL in [2]; 0.25 µg/mL (≈ 0.403 µM) in assay [3]; at most 0.06 µg/mL in assay [4]; at most 0.06 µg/mL in [5]; 0.5 µg/mL (≈ 0.805 µM) in [6]. Further, the MIC in [7] is 0.25 µg/mL (≈ 0.403 µM); in assay [8], at most 0.06 µg/mL; in assay [9] it was at most 0.06 µg/mL; in assay [10], 0.25 µg/mL (≈ 0.403 µM); in [11], 0.25 µg/mL (≈ 0.403 µM); in assay [12], at most 0.06 µg/mL. For the same compound, the minimum inhibitory concentration (MIC) in assay [13] was 0.25 µg/mL (≈ 0.403 µM); in assay [14] it was 0.5 µg/mL (≈ 0.805 µM); in assay [15], 0.25 µg/mL (≈ 0.403 µM); in [16], at most 0.06 µg/mL.

Regarding `CO/N=C(\C(=O)N[C@@H]1C(=O)N2C(C(=O)[O-])=C(C[N+]3(C)CCCC3)CS[C@H]12)c1csc(N)n1` [CEFEPIME], the minimum inhibitory concentration (MIC) in [1] was at most 0.5 µg/mL; in assay [2], at most 0.5 µg/mL; in assay [3], 1 µg/mL (≈ 2.08 µM); in assay [4] it was at most 0.5 µg/mL; in assay [5] it was at most 0.5 µg/mL; in assay [6], 2 µg/mL (≈ 4.16 µM). Also, the minimal inhibitory concentration (MIC) in assay [7] is 1 µg/mL (≈ 2.08 µM); in assay [8], at most 0.5 µg/mL; in [9], at most 0.5 µg/mL; in [10], at most 0.5 µg/mL; in assay [11] it was 1 µg/mL (≈ 2.08 µM); in [12], at most 0.5 µg/mL. Moreover, the minimum inhibitory concentration (MIC) is 1 µg/mL (≈ 2.08 µM) in [13], 1 µg/mL (≈ 2.08 µM) in assay [14], 1 µg/mL (≈ 2.08 µM) in assay [15] and at most 0.5 µg/mL in [16].

With `C=CC1=C(C(=O)O)N2C(=O)[C@@H](NC(=O)/C(=N\OCC(=O)O)c3csc(N)n3)[C@H]2SC1` [CEFIXIME], the MIC in assay [1] is 0.5 µg/mL (≈ 1.1 µM); in [2], 0.5 µg/mL (≈ 1.1 µM); in assay [3] it was above 1 µg/mL; in assay [4], 0.5 µg/mL (≈ 1.1 µM); in [5], 0.5 µg/mL (≈ 1.1 µM); in [6] it was above 1 µg/mL. Further, the MIC is above 1 µg/mL in assay [7]; 0.5 µg/mL (≈ 1.1 µM) in [8]; 0.5 µg/mL (≈ 1.1 µM) in [9]; above 1 µg/mL in [10]; above 1 µg/mL in [11]; 0.5 µg/mL (≈ 1.1 µM) in assay [12]. In addition, the MIC in assay [13] is above 1 µg/mL; in [14] it was above 1 µg/mL; in [15], above 1 µg/mL; in assay [16] it was 1 µg/mL (≈ 2.21 µM).

With `CO/N=C(\C(=O)N[C@@H]1C(=O)N2C(C(=O)O)=C(COC(C)=O)CS[C@H]12)c1csc(N)n1` [CEFOTAXIME], the MIC in [1] was 0.12 µg/mL (≈ 0.263 µM); in [2], 0.12 µg/mL (≈ 0.263 µM); in assay [3] it was 0.5 µg/mL (≈ 1.1 µM); in [4], at most 0.06 µg/mL; in assay [5] it was 0.12 µg/mL (≈ 0.263 µM); in assay [6], 1 µg/mL (≈ 2.2 µM). Further, the MIC was 0.5 µg/mL (≈ 1.1 µM) in assay [7]; at most 0.06 µg/mL in assay [8]; at most 0.06 µg/mL in assay [9]; 0.5 µg/mL (≈ 1.1 µM) in assay [10]; 0.5 µg/mL (≈ 1.1 µM) in assay [11]; at most 0.06 µg/mL in assay [12]. The MIC in [13] came out at 0.5 µg/mL (≈ 1.1 µM); in assay [14] it was 1 µg/mL (≈ 2.2 µM); in [15] it was 0.5 µg/mL (≈ 1.1 µM); in assay [16], 0.12 µg/mL (≈ 0.263 µM).
